Changes are numbered by the printed parent chain. Calls of active or inactive are those of the source. No cut-off for these calls is given here.
Tests used:
[1] = biological target: Retinoic acid receptor gamma (Homo sapiens) (UniProt P13631); experiment: Antagonist activity against RARgamma ligand binding domain (unknown origin) expressed in human MCF7 cells assessed as inhibition of ATRA-induced receptor transactivation at 10 uM after 18 hrs by luciferase reporter gene based mammalian one-hybrid assay
A549 = experiment: Induction of apoptosis in human A549 cells assessed as PARP cleavage at 5 and 10 uM by immunoblotting method; format: functional, cell-based
In short: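 A549 or HepG2 cells were treated with compound for 24 h, with or without subsequent TNFα (20 ng/mL) for 30 min. Lysates were immunoblotted for PARP cleavage as the apoptosis marker. One of three to five similar experiments shown.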

[2] = biological target: Retinoic acid receptor RXR-alpha/oxysterols receptor LXR-alpha (Homo sapiens) (UniProt P19793+Q13133); experiment: Antagonist activity against RXRalpha/LXRalpha ligand binding domain (unknown origin) expressed in human HEK293T cells assessed as inhibition of 9-cis-RA/T09-induced receptor transactivation at 2 and 10 uM after 18 hrs by luciferase reporter gene based mammalian one-hybrid assay; format: cell-based; conditions: HEK-293T
[3] = test system: T1, Retinoic acid receptor RXR-alpha (Homo sapiens), P19793 [C432W]; experiment: Antagonist activity against RXRalpha C432W/F313A mutant (unknown origin) expressed in human HEK293T cells assessed as inhibition of constitutive receptor transactivation at 1 to 10 uM after 18 hrs by luciferase reporter gene based mammalian one-hybrid assay; conditions: HEK-293T
T1 sequence (whole entry): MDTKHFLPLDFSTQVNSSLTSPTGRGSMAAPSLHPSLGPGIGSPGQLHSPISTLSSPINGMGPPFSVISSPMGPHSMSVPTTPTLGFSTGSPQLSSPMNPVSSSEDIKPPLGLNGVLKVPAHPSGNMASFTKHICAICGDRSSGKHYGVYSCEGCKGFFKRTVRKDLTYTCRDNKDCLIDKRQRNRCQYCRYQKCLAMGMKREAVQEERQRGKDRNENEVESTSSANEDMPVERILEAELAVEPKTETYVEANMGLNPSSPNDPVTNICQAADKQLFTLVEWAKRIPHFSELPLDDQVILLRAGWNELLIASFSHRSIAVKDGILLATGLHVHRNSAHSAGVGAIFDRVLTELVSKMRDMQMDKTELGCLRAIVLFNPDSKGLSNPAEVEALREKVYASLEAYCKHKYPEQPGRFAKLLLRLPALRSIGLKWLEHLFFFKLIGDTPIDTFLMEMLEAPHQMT

[4] = biological target: T2, Retinoic acid receptor RXR-alpha (Homo sapiens) (UniProt P19793); experiment: Antagonist activity against RXRalpha delta80 mutant (unknown origin) expressed in human A549 cells assessed as reduction in TNFalpha-induced interaction of Myc-tagged RXRalpha- delta80 with p85alpha by co-immunoprecipitation assay; format: cell-based
T2 sequence (whole entry): T1 sequence (whole entry) with W432C
In short: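 A549 cells were transfected with Myc-RXRα-Δ80 (truncated RXRα mimic) and treated with or without TNFα and/or compound. Anti-Myc immunoprecipitates were immunoblotted for endogenous p85α and Myc-RXRα-Δ80. One of three to five similar experiments shown.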

[5] = biological target: T3, Estrogen receptor (Homo sapiens) (UniProt P03372); experiment: Antagonist activity against estrogen receptor ligand binding domain (unknown origin) expressed in human MCF7 cells assessed as inhibition of propyl pyrazole-induced receptor transactivation at 10 uM after 18 hrs by luciferase reporter gene based mammalian one-hybrid assay; format: cell-based
T3 sequence (whole entry): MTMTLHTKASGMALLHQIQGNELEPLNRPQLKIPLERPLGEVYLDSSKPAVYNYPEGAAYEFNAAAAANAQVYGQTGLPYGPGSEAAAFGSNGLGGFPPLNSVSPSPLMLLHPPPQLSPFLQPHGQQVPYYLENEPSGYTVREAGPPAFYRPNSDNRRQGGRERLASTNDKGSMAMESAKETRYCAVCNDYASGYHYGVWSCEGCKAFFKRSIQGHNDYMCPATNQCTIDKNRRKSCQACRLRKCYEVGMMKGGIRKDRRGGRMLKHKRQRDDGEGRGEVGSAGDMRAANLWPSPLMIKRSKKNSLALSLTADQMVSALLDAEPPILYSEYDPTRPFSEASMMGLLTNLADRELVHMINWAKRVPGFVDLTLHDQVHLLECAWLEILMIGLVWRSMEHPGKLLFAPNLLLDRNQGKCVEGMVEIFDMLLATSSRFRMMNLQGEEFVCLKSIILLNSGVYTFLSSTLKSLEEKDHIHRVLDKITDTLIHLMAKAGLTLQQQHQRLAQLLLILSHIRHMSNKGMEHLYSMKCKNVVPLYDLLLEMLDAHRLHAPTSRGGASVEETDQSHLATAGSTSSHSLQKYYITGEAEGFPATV
In short: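 MCF-7 cells co-transfected with pG5-Luc and the pBind-LBD fusion: Nur77, RARγ or ER. Agonists were all-trans-RA 10⁻⁷ M for RARγ and Nur77, and propyl pyrazole triol 10 μM for ER. Compound at 10 μM for 18 h. Dual-luciferase read-out normalized to Renilla. Mean ± SD.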

MCF7 = experiment: Growth inhibition of tRXRalpha stably expressing human MCF7 cells at 2 to 10 uM after 48 hrs by MTT assay; format: functional, cell-based

Retinoic acid receptor gamma (Homo sapiens), sequence (P13631 whole entry, looked up, the tested form may be a part): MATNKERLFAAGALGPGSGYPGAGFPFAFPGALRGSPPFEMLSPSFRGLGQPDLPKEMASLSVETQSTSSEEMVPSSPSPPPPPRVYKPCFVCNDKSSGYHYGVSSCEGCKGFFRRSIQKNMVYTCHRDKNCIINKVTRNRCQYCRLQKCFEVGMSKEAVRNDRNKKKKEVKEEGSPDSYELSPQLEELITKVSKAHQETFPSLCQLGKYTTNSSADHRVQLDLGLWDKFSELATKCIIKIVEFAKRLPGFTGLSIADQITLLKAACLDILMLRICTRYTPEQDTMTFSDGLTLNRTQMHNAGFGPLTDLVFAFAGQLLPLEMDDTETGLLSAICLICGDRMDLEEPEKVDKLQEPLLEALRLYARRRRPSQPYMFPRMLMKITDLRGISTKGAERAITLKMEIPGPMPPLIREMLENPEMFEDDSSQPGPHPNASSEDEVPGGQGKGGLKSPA

inhibition [1]: Active | inhibition [2]: inactive | inhibition [3]: Dose-dependent effect | inhibition [4]: Active | inhibition [5]: inactive
SMILES: Cc1cc(=O)oc2c(/C=N/NC(=O)CSc3nc4ccccc4s3)c(O)ccc12
Activity (A549): Active | growth inhibition (GI) (MCF7): Active

Source: ChEMBL document CHEMBL3352174, “Identification of a New RXRα Antagonist Targeting the Coregulator-Binding Site” (ACS Med Chem Lett, 2014)
